One series concerns Trichomonas vaginalis. The series is described as follows: Antiparasitic activity against Trichomonas vaginalis 162 after 48 hrs by MTT assay. It counts as functional, organism-based. As to conditions: Trichomonas vaginalis, 162, 48 h. The method, boiled down:
(§1)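 Trophozoite cultures grown in 96-well plates at 37 °C for 24 h, then serial two-fold dilutions (0.9-15 μg/cm³) added from DMSO stocks, 0.5% DMSO as 100%-growth control. Incubated 48 h, then MTT 4 h at 37 °C in dark. Dissolved in DMSO, A570 read. IC50 from sigmoid dose-response. Run in duplicate, three independent experiments in triplicate.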
A general note: Tetrazolium assays rely on reduction of a dye to a coloured formazan, in cell work by metabolically active cells.

Series [1] is described as follows: Cytotoxicity against HEK293 cells after 18 hrs by MTT assay. As to conditions: human. It is filed as cell-based.
Series [2] is described as follows: Cytotoxicity against human HeLa cells after 18 hrs by MTT assay. It counts as cell-based. The method, boiled down: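 Cells (5×10^4/well) seeded in RPMI-1640 with 10% FBS, overnight at 37 °C. Compounds added at 100 to 1.56 µM for 18 h at 37 °C. MTT (5 mg/ml in PBS) added for 3-4 h, formazan dissolved in DMSO. CC50 is the concentration giving 50% growth inhibition relative to untreated cells.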

Series [3] is described as follows: Selectivity index, ratio of CC50 for HEK293 cells to IC50 for Trichomonas vaginalis 162. It counts as functional.
Series [4] is described as follows: Selectivity index, ratio of CC50 for human HeLa cells to IC50 for Trichomonas vaginalis 162. It counts as functional.
In a further series the test system is Giardia intestinalis. The experiment in a line: Antiparasitic activity against Giardia lamblia Portland 1 after 48 hrs by MTT assay. It is filed as functional, organism-based. As to conditions: Giardia duodenalis, Portland 1, 48 h. The essentials:
as §1

The nature of series [5]: Selectivity index, ratio of CC50 for HEK293 cells to IC50 for Giardia lamblia Portland 1. It is filed as functional.
The nature of series [6]: Selectivity index, ratio of CC50 for human HeLa cells to IC50 for Giardia lamblia Portland 1. It counts as functional.

As usually defined, the IC50 is the concentration needed to halve the response being measured. What is called CC50 is the concentration giving 50% cytotoxicity. Regarding `COc1ccc(/C=C/C(=O)c2cccc(OCc3cn(CCC[Si]45OCCN(CCO4)CCO5)nn3)c2)cc1`, the IC50 in the series on Trichomonas vaginalis came out at 30.3 µM. Further, the CC50 at 18 h in series [1] came to 267 µM; in series [2], 203 µM. The “Ratio CC50/IC50” value is listed as 8.81 in series [3] and 6.7 in series [4].

Take `Cc1ccc(/C=C/C(=O)c2ccc(OCc3cn(CCC[Si]45OCCN(CCO4)CCO5)nn3)cc2)cc1`: the IC50 in the series on Giardia intestinalis stood at 33.2 µM; with Trichomonas vaginalis, 24.8 µM. Also, the CC50 at 18 h worked out at 198 µM in series [1] and 189 µM in series [2]. The “Ratio CC50/IC50” value in series [5] amounted to 5.95; in series [6], 5.68; in series [3], 7.97; in series [4] it was 7.61.

`COc1ccccc1/C=C/C(=O)c1cccc(OCc2cn(CCC[Si]34OCCN(CCO3)CCO4)nn2)c1`: the IC50 is 43.7 µM in the series with Giardia intestinalis and 43.1 µM with Trichomonas vaginalis.

`COc1ccccc1/C=C/C(=O)c1ccc(OCc2cn(CCC[Si]34OCCN(CCO3)CCO4)nn2)cc1`: the IC50 turned out to be 40.9 µM with Giardia intestinalis and 22.7 µM in the series with Trichomonas vaginalis.

As to `COc1ccc(/C=C/C(=O)c2ccc(OCc3cn(CCC[Si]45OCCN(CCO4)CCO5)nn3)cc2)cc1`, the values for the IC50 in the series with Giardia intestinalis and in the series with Trichomonas vaginalis were 54.9 µM and 21.6 µM, respectively.

Regarding `COc1ccc(/C=C/C(=O)c2ccc(OCc3cn(CCC[Si]45OCCN(CCO4)CCO5)nn3)cc2)c(OC)c1`, the IC50 turned out to be 31.9 µM in the series on Giardia intestinalis and 22.9 µM in the series on Trichomonas vaginalis.

Take `COc1ccccc1/C=C/C(=O)c1ccccc1OCc1cn(CCC[Si]23OCCN(CCO2)CCO3)nn1`: in the series with Trichomonas vaginalis, it took 23.8 µM to reach half-maximal inhibition (IC50).

On to `COc1ccc(/C=C/C(=O)c2ccc(OCc3cn(CCC[Si]45OCCN(CCO4)CCO5)nn3)cc2)c(OC)c1OC`, for which the values for the IC50 with Giardia intestinalis and in the series with Trichomonas vaginalis were 30.2 µM and 18.2 µM, respectively. Besides, the figures for the CC50 at 18 h in series [1] and in series [2] were 270 µM and 227 µM, respectively. In addition, the “Ratio CC50/IC50” value in series [5] was found to be 8.94; in series [6] it was 7.53; in series [3] it was 14.78; in series [4] it was 12.46.

Regarding `COc1ccc(/C=C/C(=O)c2ccccc2OCc2cn(CCC[Si]34OCCN(CCO3)CCO4)nn2)cc1`, the IC50 in the series with Giardia intestinalis came out at 32.2 µM; with Trichomonas vaginalis, 26.7 µM.

As for `COc1ccc(/C=C/C(=O)c2ccccc2OCc2cn(CCC[Si]34OCCN(CCO3)CCO4)nn2)c(OC)c1`, the IC50 in the series on Giardia intestinalis came to 35.4 µM; in the series on Trichomonas vaginalis, 22.1 µM.

For `O=C(/C=C/c1ccc(Cl)cc1)c1ccccc1OCc1cn(CCC[Si]23OCCN(CCO2)CCO3)nn1`, the IC50 came out at 33.9 µM with Giardia intestinalis and 22.3 µM in the series with Trichomonas vaginalis.

Turning to `O=C(/C=C/c1ccccc1)c1cccc(OCc2cn(CCC[Si]34OCCN(CCO3)CCO4)nn2)c1`, the half-maximal inhibitory concentration (IC50) in the series with Giardia intestinalis is 81 µM; with Trichomonas vaginalis, 65.6 µM.

`O=C(/C=C/c1ccc(Cl)cc1)c1ccc(OCc2cn(CCC[Si]34OCCN(CCO3)CCO4)nn2)cc1`: the results for the IC50 in the series with Giardia intestinalis and in the series with Trichomonas vaginalis were 33.1 µM and 21.9 µM, respectively.

Turning to `O=C(/C=C/c1ccccc1)c1ccccc1OCc1cn(CCC[Si]23OCCN(CCO2)CCO3)nn1`, the IC50 with Giardia intestinalis was found to be 28.1 µM; in the series on Trichomonas vaginalis it was 23.3 µM. The CC50 at 18 h worked out at 208 µM in series [1] and 238 µM in series [2]. Besides, the “Ratio CC50/IC50” value is reported as 7.41 in series [5], 8.48 in series [6], 8.94 in series [3] and 10.23 in series [4].

Turning to `Cc1ncc([N+](=O)[O-])n1CCO` [METRONIDAZOLE], the IC50 in the series with Giardia intestinalis was 62.5 µM; with Trichomonas vaginalis, 55.9 µM.

Turning to `Cc1ccc(/C=C/C(=O)c2ccccc2OCc2cn(CCC[Si]34OCCN(CCO3)CCO4)nn2)cc1`, the IC50 in the series with Giardia intestinalis came out at 48 µM; in the series on Trichomonas vaginalis, 50 µM.

Turning to `O=C(/C=C/c1ccccc1)c1ccc(OCc2cn(CCC[Si]34OCCN(CCO3)CCO4)nn2)cc1`, the values for the half-maximal inhibitory concentration (IC50) in the series on Giardia intestinalis and in the series with Trichomonas vaginalis were 59.7 µM and 27.2 µM, respectively.

For `COc1ccc(/C=C/C(=O)c2cccc(OCc3cn(CCC[Si]45OCCN(CCO4)CCO5)nn3)c2)c(OC)c1`, the IC50 in the series with Giardia intestinalis came to 43.9 µM; with Trichomonas vaginalis, 43.8 µM.

With `COc1ccc(/C=C/C(=O)c2cccc(OCc3cn(CCC[Si]45OCCN(CCO4)CCO5)nn3)c2)c(OC)c1OC`, the IC50 was found to be 19.6 µM in the series with Giardia intestinalis and 42.1 µM in the series with Trichomonas vaginalis. Moreover, the CC50 at 18 h in series [1] turned out to be 328 µM; in series [2], 340 µM. Besides, the “Ratio CC50/IC50” value in series [5] is given as 16.74; in series [6], 17.36; in series [3], 7.79; in series [4], 8.07.

On to `Cc1ccc(/C=C/C(=O)c2cccc(OCc3cn(CCC[Si]45OCCN(CCO4)CCO5)nn3)c2)cc1`, for which the IC50 in the series with Giardia intestinalis worked out at 131 µM; in the series on Trichomonas vaginalis, 101 µM.

With `COc1ccc(/C=C/C(=O)c2ccccc2OCc2cn(CCC[Si]34OCCN(CCO3)CCO4)nn2)c(OC)c1OC`, the IC50 in the series with Trichomonas vaginalis was determined as 21.3 µM. For the same compound, the CC50 at 18 h is 285 µM in series [1] and 232 µM in series [2]. In addition, the “Ratio CC50/IC50” value in series [3] is on record as 13.39; in series [4] it was 10.92.

For the compound `O=C(/C=C/c1ccc(Cl)cc1)c1cccc(OCc2cn(CCC[Si]34OCCN(CCO3)CCO4)nn2)c1`, the IC50 with Giardia intestinalis was determined as 78.5 µM; with Trichomonas vaginalis, 55.7 µM.

(Values after ChEMBL document CHEMBL3758079, “Design, synthesis and biological evaluation of chalconyl blended triazole allied organosilatranes as giardicidal and trichomonacidal agents” (Eur J Med Chem, 2016).)
